Only some compounds are listed: those with a hit (about 4.9% of all), similar ones and a draw of the others.
NF-kB expr up: raises NF-kB expression in human neuronal cells; NF-kB reporter expression; hits give high values; fold change at 12.5 µM; actives 1.6% (n = 190,000); AID 1239; in the data active = fold change above about 3.3
APP 5'UTR act: activates APP 5'UTR luciferase reporter. AID 1276. activation, % at 2 µM. SH-SY5Y APP 5'UTR luciferase reporter, luminescence; zero percent = DMSO vehicle wells. actives 1% (n = 190,000);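 active = activation above a set limit, based on mean plus 3 SD of controls, cut at about 140% in these data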
STAT3 blocker: reduces IL-6 driven STAT3 reporter signal | inhibition, % at 5.5 µM | AID 862 | actives 0.89% (n = 190,000) | U3A cells, IL-6 STAT3-luciferase reporter, luminescence; host cell line lacks STAT1;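 active = inhibition above the mean inhibition across all screened compounds plus 3 SD, cut at about 44% in these data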;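 also: 0% = DMSO only wells and 100% = 100 µM nifuroxazide control wells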
STAT3 act-1: activators of IL-6 induced STAT3 signaling. U3A cells, IL-6 STAT3-luciferase reporter, luminescence; 100% = signal with IL-6 EC80 alone. activation (% of control), % at 5.6 µM. actives 0.91% (n = 190,000);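 active = activation above the screen-wide mean of compound activation plus 3 SD, cut at about 130% in these data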;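 also: 0% = background luminescence of wells with medium and substrate only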
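Material: STAT1-lacking human U3A cells, STAT3 luciferase reporter | Benchmarks: IL-6-only wells as 100% reference | Probe or stimulus: IL-6 (33 ng/mL) | Timing: Compound 1 h, then IL-6 6 h at 37 °C | Detection: Luminescence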
STAT1 blocker: inhibitors of IFN-gamma induced STAT1 signaling | NIH 3T3 STAT1-luciferase reporter, luminescence | inhibition, % at 5.5 µM | actives 0.35% (n = 200,000) | AID 920;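 active = inhibition above a set limit, the mean inhibition across all tested compounds plus 3 SD, cut at about 34% in these data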;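 also: 0% = IFN-gamma with DMSO and 100% = IFN-gamma with 300 µM nifuroxazide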
STAT1 act-1: activators of IFN-gamma induced STAT1 signaling | actives 2.6% (n = 200,000) | AID 932 | activation (% of control), % at 5.5 µM | NIH 3T3 STAT1-luciferase reporter, luminescence; 100% = IFN-gamma alone, no compound;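 active = activation above the screen-wide mean activation plus 3 SD, cut at about 130% in these data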;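 also: raw ratio to IFN-gamma control signal so 100% means no change and 0% no light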
STAT3 act-2: confirmation of STAT3 signaling activators. actives 64% (n = 1,200). shares compounds with STAT3 act-1. potentiation (% of control), % at 5.7 µM. U3A STAT3-luciferase reporter, IL-6 potentiation, luminescence; U3A cells lack STAT1; 100 means same as IL-6 alone;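 active = percent activation of the STAT3 luciferase reporter above a set limit taken from the earlier primary screen, cut at about 130% in these data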;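 also: 0% = background signal of medium plus substrate and 100% = median of IL-6 with DMSO wells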
NFkB act 2: activates NF-kappaB, counter-screen to STAT3 activators. activation (% of control), % at 5.7 µM. actives 11% (n = 1,200). AID 1309. human cells, NF-kappaB reporter activation. shares compounds with STAT3 act-1; in the data active = activation above about 120%;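 also: reporter induced by TNF-alpha stimulation; 100% = median of stimulated DMSO wells and 0% = no signal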
STAT1 act-2: activates STAT1, counter-screen to STAT3 activators; shares compounds with STAT3 act-1; NIH 3T3 STAT1-luciferase reporter, IFN-gamma, luminescence; activation (% of control), % at 5.7 µM; actives 13% (n = 1,200);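 active = activation above the solvent-only control well mean plus 3 SD, set per screening run, cut at about 120% in these data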;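 also: 100% = IFN-gamma with DMSO median signal so 100% means no change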
* hit, by the source's call; . = no result given.

SMILES | NF-kB expr up | APP 5'UTR act | STAT3 blocker | STAT3 act-1 | STAT1 blocker | STAT1 act-1 | STAT3 act-2 | NFkB act 2 | STAT1 act-2
Cc1sc2nc(N)sc2c1C | 1.22 | 9.6 | -61.7 | 162.2* | 4.0 | 96.4 | 146.8* | 104.8 | 90.7
Cc1cccc(C2c3[nH]c4ccccc4c3CCN2C(=O)Cc2n[nH]c(C)n2)n1 (centres undefined) | 0.92 | 13.6 | -34.7 | 137.0* | 7.4 | 91.4 | 138.6* | 100.0 | 93.5
Nc1nc(N2CCOCC2)cc(=O)[nH]1 | 1.36 | 0.5 | 1.8 | 102.1 | 5.2 | 95.3 | . | . | .
C=CCOC(=O)Nc1c(C(=O)OC)[nH]c2ccccc12 | 0.7 | -7.0 | -45.3 | 147.7* | 15.2 | 86.1 | 150.1* | 105.1 | 92.8
CSc1nsc(SCC(=O)Nc2nc3ccccc3s2)n1 | 1.16 | -10.3 | 10.5 | 91.3 | -0.8 | 100.7 | . | . | .
O=C(CCCn1c(=O)oc2ccccc21)N1CCc2ccccc2C1 | 1.31 | 10.7 | -68.1 | 161.4* | 0.2 | 99.8 | 151.7* | 108.6 | 108.1
S=C(Nc1ccc2c(c1)OCO2)N1CCN(Cc2ccco2)CC1 | 1.25 | 9.6 | 14.7 | 96.7 | 7.5 | 92.4 | . | . | .
CNC(=O)CSc1nc2c([nH]c3ccccc32)c(=O)n1CCOC | 1.05 | -4.0 | -51.9 | 141.1* | 14.1 | 86.8 | 150.2* | 97.5 | 91.4
Cc1ccc(C(=O)NNC(=O)C2CCN(c3nccc(C)n3)CC2)cc1 | 0.94 | -1.4 | 5.2 | 96.1 | 2.9 | 97.4 | . | . | .
Cc1cc(Nc2nc(Cl)c(Cl)cc2Cl)n(-c2ccccc2)n1 | 1.11 | -15.7 | -44.7 | 142.6* | 2.5 | 97.8 | 122.9 | 109.2 | 105.6
COc1ccc2nc(NC(=O)c3ccccc3-c3ccccc3C(=O)O)sc2c1 | 2.32 | 14.1 | 5.6 | 97.2 | -8.0 | 105.8 | . | . | .
CCOc1ccccc1-c1nnc(SCC(=O)NC2CC3CCC2C3)n1CC (centres undefined) | 0.96 | 1.2 | -59.8 | 159.6* | -5.9 | 105.4 | 168.6* | 127.5* | 162.4*
CCCn1c(SCC(=O)NCc2ccc(Cl)cc2)n[nH]c1=O | 0.99 | -7.4 | -12.2 | 113.6 | -7.4 | 105.0 | . | . | .
CC1CC(C)CN(C(=O)CCc2ccccc2)C1 (centres undefined) | 1.22 | 27.7 | 12.4 | 94.6 | -18.4 | 114.7 | . | . | .
COc1cccc(C(=O)Nc2ccccc2N2CCCC2)c1 | 1.15 | -12.5 | 14.4 | 90.4 | 1.0 | 95.3 | . | . | .
CSc1nc2ccc3nc(NC(=O)c4cccs4)sc3c2s1 | 1.2 | 22.1 | 16.4 | 88.0 | -24.6 | 122.6 | . | . | .
CC(C)Sc1nc2c([nH]c3ccccc32)c(=O)n1C | 1.19 | 0.5 | -61.2 | 158.5* | 9.9 | 90.6 | 158.9* | 92.3 | 87.1
Cc1cccc(NC(=O)c2cc([N+](=O)[O-])ccc2Cl)c1O | 1.19 | 5.0 | -49.1 | 155.4* | 5.8 | 94.8 | 161.9* | 109.9 | 98.2
CC(C)CC1c2[nH]c3ccccc3c2CCN1C(=O)CCC(=O)N(C)C (centres undefined) | 1.11 | 9.1 | -49.5 | 144.5* | -5.0 | 102.8 | 150.1* | 106.8 | 97.6
CC(=O)N1CCOCCOCCN(C(C)=O)CCOCC1 | 1.05 | 7.8 | 7.3 | 95.7 | -9.2 | 107.0 | . | . | .
CCOC(=O)c1ccc(NC(=O)c2cc3ccccc3o2)cc1 | 1.77 | 23.9 | 13.0 | 94.2 | -13.0 | 112.7 | . | . | .
Cn1c(=O)c(-c2ccccc2)nc2ccccc21 | 1.16 | 9.3 | -46.9 | 141.4* | -4.9 | 107.3 | 117.2 | 107.2 | 103.2
CCOc1cc(C(=O)OCC(=O)NC(C)c2ccccc2)ccc1OCC(=O)N1CCOCC1 (centres undefined) | 1.03 | 4.0 | -4.9 | 108.6 | -3.2 | 102.9 | . | . | .
CC(Oc1ccccc1)C(=O)Nc1ccccc1O (centres undefined) | 2.99 | -11.5 | -35.6 | 137.1* | 3.1 | 97.1 | 121.6 | 104.2 | 99.5
CC1(C)CC(=O)C/C(=N/Nc2nc3ccccc3s2)C1 | 0.61 | 56.6 | -12.7 | 115.5 | -3.0 | 102.7 | . | . | .
SMILES | NF-kB expr up | APP 5'UTR act | STAT3 blocker | STAT3 act-1 | STAT1 blocker | STAT1 act-1 | STAT3 act-2 | NFkB act 2 | STAT1 act-2
COC(=O)c1[nH]c2ccccc2c1NC(=O)Oc1ccccc1 | 1.16 | 10.9 | -57.7 | 158.6* | 2.9 | 97.3 | 160.2* | 111.2 | 114.8
O=C(NCC1OCCc2ccccc21)c1ccc(NC(=O)c2ccc(Cl)cc2)cc1 (centres undefined) | 0.92 | -2.7 | 33.8 | 73.4 | -14.1 | 112.6 | . | . | .
CCN(CC)S(=O)(=O)c1cc(NC(=O)CSc2nccn2C)ccc1C | 1.6 | 20.3 | 17.9 | 88.4 | -2.4 | 101.9 | . | . | .
O=c1cnnc(Nc2cccc(F)c2)[nH]1 | 1.39 | 12.0 | -51.2 | 142.5* | 2.4 | 98.4 | 148.0* | 104.0 | 93.0
COc1ccccc1N(C(C)=O)c1nc(C)cc(C)c1C#N | 1.3 | -9.2 | -74.9 | 165.0* | 11.8 | 89.1 | 152.2* | 101.0 | 100.2
Cc1cccc(C)c1NC(=S)/C(=C(\[O-])c1cccs1)[n+]1ccccc1 | 1.34 | -4.3 | 8.6 | 91.3 | -0.9 | 103.2 | . | . | .
CN(C)c1oc(-c2cccs2)nc1C#N | 1.26 | 13.4 | 16.2 | 88.0 | -2.3 | 102.1 | . | . | .
Cc1ccc(N=Nc2c(N)nn3c(C)cc(C)nc23)cc1 | 1.05 | 0.4 | 13.5 | 88.9 | -6.0 | 105.3 | . | . | .
O=C(Nc1ccc2nsnc2c1)C1CC1 | 0.97 | -2.5 | 16.1 | 88.2 | -5.8 | 103.5 | . | . | .
CCOC(=O)C1(CC2CCCCO2)CCN(Cc2cc3ccccc3[nH]2)CC1 (centres undefined) | 1 | 13.9 | -48.7 | 143.8* | 19.2 | 81.2 | 135.8* | 104.2 | 95.1
O=c1oc2ccc3ccccc3c2cc1-c1nc2ccccc2o1 | . | -0.7 | -70.7 | 162.6* | -2.3 | 102.2 | 132.9* | 99.2 | 95.5
CSc1cccc(NC(=O)/C=C/c2ccco2)c1 | 3.18 | 35.7 | -4.4 | 104.1 | -23.6 | 122.8 | . | . | .
Cc1ccc(NC(=O)CC2Nc3ccccc3NC2=O)cc1Cl (centres undefined) | . | 38.4 | -46.5 | 137.8* | -6.8 | 106.1 | 109.1 | 110.1 | 108.7
COC(=O)Nc1ccc(S(=O)(=O)N2CCC(C(=O)N3CCCC(C)C3)CC2)cc1 (centres undefined) | 1.07 | -6.1 | 2.5 | 99.5 | 5.2 | 95.0 | . | . | .
CCOc1ccccc1C(=O)NN1C(=O)CCC1=O | 0.96 | 5.7 | -42.8 | 142.8* | 3.4 | 97.0 | 154.8* | 102.3 | 107.3
CC1Cc2ccccc2N1C(=O)CSc1nnc(-c2ccc(S(=O)(=O)N3CCOCC3)cc2)n1C (centres undefined) | 0.79 | -3.2 | 3.3 | 96.6 | 0.0 | 100.0 | . | . | .
CCCn1c(C)cc(C(=O)COc2ccc(S(=O)(=O)N(CC)CC)cc2[N+](=O)[O-])c1C | 0.63 | -8.5 | -9.7 | 105.8 | 5.7 | 95.0 | . | . | .
CCOCCCNC(=O)c1ccc2c(c1)N=C(CC)c1cc(Br)ccc1S2 | 3.04 | -94.4 | -45.7 | 157.2* | -19.4 | 117.0 | 122.0 | 160.3* | 119.3
